How the values were obtained:
[1] = Metabolic stability in brain heart infusion medium up to 24 hrs by HPLC analysis; type: ADME, tissue-based
How it was run: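 Prodrug was incubated in BHI medium without bacteria under anaerobic conditions at pH 7.4 and 37 °C. Aliquots were taken at 0, 2, 4, 6 and 24 h and centrifuged at 10,000 rpm for 10 min. Supernatants were stored at −20 °C, then analysed by an HPLC method that resolves BHI components from prodrug and activation byproducts; n = 3.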

Clostridium perfringens [2] = assay: Prodrug activation in Clostridium perfringens assessed as prednisolone release under anaerobic conditions at 50 uM up to 24 hrs by HPLC analysis; type: organism-based
How it was run: (§1)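 C. perfringens grown overnight on brain heart infusion (BHI) agar, then colonies were suspended in BHI broth to OD600 0.9–1.1. Compound incubated in the suspension under anaerobic conditions, pH 7.4, 37 °C, with a no-bacteria BHI control. Aliquots taken at 0, 2, 4, 6 and 24 h and centrifuged at 10,000 rpm for 10 min. Supernatants were stored at −20 °C, then HPLC for prodrug and released parent drug (n = 3).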

Clostridium perfringens [3] = assay: Prodrug activation in Clostridium perfringens assessed as celecoxib release under anaerobic conditions at 50 uM up to 24 hrs by HPLC analysis; type: organism-based; how it was run: as §1
[4] = Stability of the compound in simulated human gastric juices up to 1500 mins by HPLC analysis; type: ADME, Gastric juice; conditions: 25 h
[5] = Stability of the compound in simulated human duodenal fluid up to 1500 mins by HPLC analysis; type: ADME; conditions: 25 h
Caco-2 = assay: Apparent permeability from apical to basolateral side of human Caco2 cells; type: ADME, cell-based
How it was run: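 Transport measured across the epithelial monolayer. Samples were drawn from the acceptor reservoir at 0, 30, 60 and 120 min, and fresh buffer was added each time to keep the volume constant. The donor solution was sampled at 120 min. Caffeine was run in two wells in the apical-to-basolateral direction as a routine control.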

| SMILES | Stability [1] | Drug metabolism (Clostridium perfringens [2]) | Drug metabolism (Clostridium perfringens [3]) | Stability [4] | Stability [5] | Papp (Caco-2) |
| --- | --- | --- | --- | --- | --- | --- |
| C[C@]12C=CC(=O)C=C1CC[C@@H]1[C@@H]2[C@@H](O)C[C@@]2(C)[C@H]1CC[C@]2(O)C(=O)COC(=O)CCc1ccccc1 | Stable | Not Active |  |  |  |  |
| Cc1ccc(-c2cc(C(F)(F)F)nn2-c2ccc(S(=O)(=O)NC(=O)CCc3ccccc3)cc2)cc1 | Stable |  | Not Active |  |  |  |
| Cc1ccc(-c2cc(C(F)(F)F)nn2-c2ccc(S(=O)(=O)NC(=O)CCc3ccccc3[N+](=O)[O-])cc2)cc1 | Stable |  |  | Stable | Stable | permeable |
| Cc1ccc(-c2cc(C(F)(F)F)nn2-c2ccc(S(=O)(=O)NC(=O)Cc3ccccc3[N+](=O)[O-])cc2)cc1 | Stable |  |  | Stable | Stable | permeable |
| CCCC1O[C@@H]2C[C@H]3[C@@H]4CCC5=CC(=O)C=C[C@]5(C)[C@H]4[C@@H](O)C[C@]3(C)[C@]2(C(=O)COC(=O)CCc2ccccc2[N+](=O)[O-])O1 (stereo not given in full) | Stable | Not Active |  | Stable | Stable | impermeable |
| CCCC1O[C@@H]2C[C@H]3[C@@H]4CCC5=CC(=O)C=C[C@]5(C)[C@H]4[C@@H](O)C[C@]3(C)[C@]2(C(=O)COC(=O)Cc2ccccc2[N+](=O)[O-])O1 (stereo not given in full) | Stable | Active |  | Stable | Stable | permeable |
| C[C@]12C=CC(=O)C=C1CC[C@@H]1[C@@H]2[C@@H](O)C[C@@]2(C)[C@H]1CC[C@]2(O)C(=O)COC(=O)CCc1ccccc1[N+](=O)[O-] | Stable | Active |  | Stable | Stable |  |
| C[C@]12C=CC(=O)C=C1CC[C@@H]1[C@@H]2[C@@H](O)C[C@@]2(C)[C@H]1CC[C@]2(O)C(=O)COC(=O)Cc1ccccc1[N+](=O)[O-] | Stable | Active |  | Stable | Stable |  |
